We go through 167 variants from the RNAGym collection of RNA variant scans (doi:10.1002/anie.201605470).

First the molecules themselves.
B1: Osa-1-4 twister ribozyme (parent)
chain: CCGCCUAACACUGCCAAUGCCGGUCCCAAGCCCGGAUAAAAGUGGAGGGGGCGG

The variants in the data set derive from B1. Nature of the data set: self-cleavage, relative activity (ratio to wild type); higher = more cleavage; co-transcriptional. Summed up:
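For each read, cleavage status was taken from whether upstream sequence was present. The reads came from an Oryza sativa twister ribozyme of 54 nucleotides, whose DNA template was synthesised with 97 % wild-type base and 1 % of each other base at the 48 positions downstream of the cleavage site. The template was transcribed in vitro at 37 °C for 2 h with co-transcriptional self-cleavage, and the RNA was reverse-transcribed using a template-switching oligonucleotide, PCR-amplified and deep-sequenced. Relative activity is the fraction cleaved normalised to wild type.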
Turning to G34C G49C, the self-cleavage stood at 0.06.

In the case of G34C G49A, the self-cleavage was found to be 0.06.

For G34C G49U, the self-cleavage was determined as 0.07.

Consider G35C, for which the self-cleavage amounted to 0.72.

Consider G35A, for which the self-cleavage was found to be 0.9.

Turning to G35U, the self-cleavage was determined as 0.9.

A36C C31A: the self-cleavage turned out to be 0.03.

As to A36C C31G, the self-cleavage amounted to 0.04.

Regarding A36C C31U, the self-cleavage was 0.1.

With G35C U24C, the self-cleavage amounted to 0.05.

With G35C U24G, the self-cleavage was found to be 0.01.

On to G35C U24A, for which the self-cleavage amounted to 0.06.

In the case of G35U G50A, the self-cleavage amounted to 0.35.

For the variant G35U G50C, the self-cleavage was 0.79.

Regarding G35U G50U, the self-cleavage is 0.92.

Consider G34U G35A, for which the self-cleavage was determined as 0.6.

In the case of G34U G35C, the self-cleavage came to 0.31.

In the case of G34U G35U, the self-cleavage is 0.52.

With G35A G50A, the self-cleavage came out at 0.35.

For G35A G50C, the self-cleavage was 0.78.

As to G35A G50U, the self-cleavage was found to be 0.9.

On to G34C G44U, for which the self-cleavage worked out at 0.16.

As for G34C G44C, the self-cleavage was 0.14.

Take G34C G44A: the self-cleavage came to 0.2.

Turning to G35C G49A, the self-cleavage turned out to be 0.05.

On to G35C G49U, for which the self-cleavage was found to be 0.05.

Consider G35C G49C, for which the self-cleavage amounted to 0.05.

G34U G54U: the self-cleavage came out at 0.49.

For G34U G54C, the self-cleavage amounted to 0.57.

On to G34U G54A, for which the self-cleavage was 0.39.

As to G35A G44U, the self-cleavage came out at 0.71.

As for G35A G44A, the self-cleavage worked out at 0.8.

With G35A G44C, the self-cleavage was 0.76.

For the variant G35U G45C, the self-cleavage came out at 0.06.

For the variant G35U G45U, the self-cleavage was determined as 0.09.

Take G35U G45A: the self-cleavage is 0.19.

G34C U12G: the self-cleavage worked out at 0.08.

Turning to G34C U12C, the self-cleavage came out at 0.1.

Turning to G34C U12A, the self-cleavage came out at 0.1.

Take G34U G53C: the self-cleavage was found to be 0.05.

On to G34U G53U, for which the self-cleavage was 0.11.

Take G34U G53A: the self-cleavage worked out at 0.27.

Consider G35A U24C, for which the self-cleavage was 0.08.

G35A U24G: the self-cleavage stood at 0.03.

Regarding G35A U24A, the self-cleavage came to 0.32.

Take G34U U43G: the self-cleavage came to 0.07.

On to G34U U43A, for which the self-cleavage was 0.11.

Regarding G34U U43C, the self-cleavage came to 0.15.

For G35C G44A, the self-cleavage amounted to 0.25.

For G35C G44C, the self-cleavage stood at 0.45.

In the case of G35C G44U, the self-cleavage stood at 0.26.

As to G34C G42C, the self-cleavage was 0.09.

For G34C G42U, the self-cleavage came to 0.04.

On to G34C G42A, for which the self-cleavage was 0.09.

With G34A G53C, the self-cleavage is 0.05.

With G34A G53A, the self-cleavage worked out at 0.49.

As for G34A G53U, the self-cleavage was 0.13.

Consider G35A U37A, for which the self-cleavage amounted to 1.05.

For G35A U37C, the self-cleavage is 0.92.

In the case of G35A U37G, the self-cleavage came to 0.89.

Turning to A36C C33A, the self-cleavage was found to be 0.06.

In the case of A36C C33U, the self-cleavage was found to be 0.13.

As for A36C C33G, the self-cleavage is 0.04.

On to G35U U12G, for which the self-cleavage was 0.08.

For the variant G35U U12A, the self-cleavage stood at 0.47.

On to G35U U12C, for which the self-cleavage is 0.37.

Consider G34U G47U, for which the self-cleavage stood at 0.1.

In the case of G34U G47C, the self-cleavage came out at 0.05.

With G34U G47A, the self-cleavage turned out to be 0.09.

For A36C C32G, the self-cleavage is 0.06.

Regarding A36C C32U, the self-cleavage worked out at 0.07.

On to A36C C32A, for which the self-cleavage is 0.06.

In the case of G34U, the self-cleavage amounted to 0.82.

Take G34C: the self-cleavage is 0.71.

With G34C U43A, the self-cleavage is 0.09.

Turning to G34C U43G, the self-cleavage worked out at 0.07.

With G34C U43C, the self-cleavage turned out to be 0.1.

With A36C A7C, the self-cleavage came to 0.05.

Consider A36C A7U, for which the self-cleavage was determined as 0.05.

Regarding A36C A7G, the self-cleavage came to 0.11.

On to G34U G49U, for which the self-cleavage stood at 0.11.

Take G34U G49C: the self-cleavage was found to be 0.06.

Take G34U G49A: the self-cleavage is 0.11.

In the case of G35C U43C, the self-cleavage was 0.09.

Consider G35C U43G, for which the self-cleavage is 0.1.

As for G35C U43A, the self-cleavage stood at 0.14.

On to G35A G51U, for which the self-cleavage came to 0.12.

Turning to G35A G51C, the self-cleavage turned out to be 0.07.

G35A G51A: the self-cleavage turned out to be 0.25.

As for A36C A39C, the self-cleavage came to 0.15.

A36C A39U: the self-cleavage was 0.15.

Consider A36C A39G, for which the self-cleavage was 0.2.

Consider G34U U24C, for which the self-cleavage was found to be 0.07.

With G34U U24G, the self-cleavage came out at 0.03.

Consider G34U U24A, for which the self-cleavage is 0.15.

For G34C G47A, the self-cleavage was 0.07.

Regarding G34C G47U, the self-cleavage came to 0.06.

As for G34C G47C, the self-cleavage stood at 0.05.

For G34A G54U, the self-cleavage was 0.7.

As for G34A G54A, the self-cleavage came out at 0.64.

Regarding G34A G54C, the self-cleavage is 0.7.

With G34A U43A, the self-cleavage was 0.22.

Regarding G34A U43G, the self-cleavage came to 0.1.

Take G34A U43C: the self-cleavage worked out at 0.19.

For the variant G35U U37G, the self-cleavage was 0.89.

G35U U37C: the self-cleavage was found to be 0.94.

In the case of G35U U37A, the self-cleavage stood at 0.92.

G35U G53U: the self-cleavage came to 0.17.

Take G35U G53C: the self-cleavage came to 0.07.

For G35U G53A, the self-cleavage was 0.62.

With G35C U18G, the self-cleavage was 0.77.

Regarding G35C U18A, the self-cleavage turned out to be 0.84.

Consider G35C U18C, for which the self-cleavage was 0.56.

As for G35C G50U, the self-cleavage turned out to be 0.17.

G35C G50C: the self-cleavage turned out to be 0.1.

Take G35C G50A: the self-cleavage was found to be 0.24.

Consider A36C C11U, for which the self-cleavage was determined as 0.26.

On to A36C C11G, for which the self-cleavage worked out at 0.08.

As to A36C C11A, the self-cleavage was 0.11.

With G35A G45U, the self-cleavage is 0.15.

As to G35A G45A, the self-cleavage came out at 0.31.

With G35A G45C, the self-cleavage is 0.06.

On to A36C G19U, for which the self-cleavage was determined as 0.82.

As to A36C G19C, the self-cleavage is 0.56.

For A36C G19A, the self-cleavage came out at 0.76.

Consider A36C A46U, for which the self-cleavage turned out to be 0.05.

For the variant A36C A46G, the self-cleavage is 0.06.

Turning to A36C A46C, the self-cleavage turned out to be 0.07.

Consider G34C U37G, for which the self-cleavage came to 0.66.

In the case of G34C U37C, the self-cleavage came to 0.65.

In the case of G34C U37A, the self-cleavage was 0.6.

Turning to G34C G51C, the self-cleavage was determined as 0.06.

For G34C G51A, the self-cleavage amounted to 0.1.

Take G34C G51U: the self-cleavage came out at 0.06.

For A36C A40C, the self-cleavage was 0.05.

On to A36C A40U, for which the self-cleavage was found to be 0.13.

As to A36C A40G, the self-cleavage turned out to be 0.12.

G35A G49U: the self-cleavage was determined as 0.16.

On to G35A G49C, for which the self-cleavage was determined as 0.07.

With G35A G49A, the self-cleavage amounted to 0.18.

Regarding G34C G54U, the self-cleavage is 0.25.

As to G34C G54A, the self-cleavage is 0.15.

G34C G54C: the self-cleavage was determined as 0.16.

As to G35U U43C, the self-cleavage worked out at 0.21.

Consider G35U U43A, for which the self-cleavage worked out at 0.44.

Consider G35U U43G, for which the self-cleavage turned out to be 0.12.

As for A36C C26G, the self-cleavage came out at 0.06.

For A36C C26A, the self-cleavage was determined as 0.03.

As to A36C C26U, the self-cleavage came to 0.12.

Take G35C G53U: the self-cleavage is 0.09.

In the case of G35C G53C, the self-cleavage turned out to be 0.06.

On to G35C G53A, for which the self-cleavage stood at 0.12.

Regarding G34C G48C, the self-cleavage was determined as 0.05.

Turning to G34C G48U, the self-cleavage worked out at 0.05.

In the case of G34C G48A, the self-cleavage was 0.06.

As to G35C G48U, the self-cleavage came to 0.04.

On to G35C G48A, for which the self-cleavage was found to be 0.05.

Turning to G35C G48C, the self-cleavage came out at 0.04.

With G35A G42U, the self-cleavage turned out to be 0.08.

Consider G35A G42A, for which the self-cleavage is 0.44.

As for G35A G42C, the self-cleavage came to 0.17.

As for G35U U18G, the self-cleavage came out at 0.77.

In the case of G35U U18C, the self-cleavage was determined as 0.5.

As for G35U U18A, the self-cleavage is 0.8.

As for G35C G42U, the self-cleavage amounted to 0.07.

Turning to G35C G42C, the self-cleavage is 0.07.

Take G35C G42A: the self-cleavage is 0.08.
